Results reported in ChEMBL document CHEMBL1149289, “Synthesis and antibacterial activity of new poly-S-lysine-porphyrin conjugates” (J Med Chem, 2004).

Assays:
Type in all cases: ADME, organism-based
Conditions in all cases: in vivo
Escherichia coli = experiment: Drug uptake per mg of protein in Escherichia coli O4 at 0.1 uM after 10 mins
How it was run: (§1)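 Washed stationary-phase bacteria in PBS (10^8 to 10^9 cells/mL; OD650 ca. 0.7) incubated 10 min in the dark at room temperature with photosensitizer. Cells were then centrifuged, supernatant removed, and pellet digested in 2% aqueous SDS. Porphyrin measured by spectrofluorimetry, cell protein by modified Lowry with BSA standard; uptake expressed as nmol photosensitizer per mg cell protein.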

Staphylococcus aureus [1] = experiment: Drug uptake per mg of protein in Staphylococcus aureus ATCC 25923 at 0.1 uM after 10 mins; how it was run: as §1
Staphylococcus aureus [2] = experiment: Drug uptake per mg of protein in methicillin-resistant Staphylococcus aureus 110 at 0.1 uM after 10 mins
How it was run: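 Bacterial suspensions (10^8 to 10^9 cells/mL in PBS) were incubated with porphyrin for 10 min in the dark at room temperature, then centrifuged. The pellet was digested in 2% aqueous SDS. Porphyrin was quantified by spectrofluorimetry and cell protein by modified Lowry assay (BSA standard). Uptake is given as nmol per mg cell protein.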

O=C(O)c1ccc(-c2c3nc(c(-c4ccncc4)c4ccc([nH]4)c(-c4ccncc4)c4nc(c(-c5ccncc5)c5ccc2[nH]5)C=C4)C=C3)cc1 [PORPHIRIN]
Drug uptake (Escherichia coli): 1.2 nmol/mg | Drug uptake (Staphylococcus aureus [1]): 1.54 nmol/mg | Drug uptake (Staphylococcus aureus [2]): 1.5 nmol/mg
